# Screens from PubChem BioAssay.
# A selection: hits, their analogues and other compounds. The true share with any hit is near 1.9%.
# proCasp7 act = activates human procaspase-7, counter-screen for procaspase-3 activators | P55210 | AID 463210 | recombinant procaspase-7, Ac-DEVD-pNA absorbance 405 nm; D23A/D198A/D206A triple mutant, cannot self-cleave; scale: DMSO 0, 5 µM enzyme 100 | activation, % at 8.5 µM | actives 0.093% (n = 330,000);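 active = percent activation above the screen-wide mean plus 3 SD, cut at about 25% in these data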
#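 System: Procaspase-7 triple mutant (PC-7 D3A); measure: % activation from two-timepoint absorbance difference, scaled to controls; times: 1 h compound preincubation, 2 h substrate cleavage, 25 °C; also added: Ac-DEVD-pNA substrate, 400 µM as added; measured by: Epi-absorbance of released pNA at 405 nm, two timepoints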
# HIF act = HIF pathway transcriptional activation; AID 1910; U2OS HRE-luciferase reporter, luminescence; normalized: DMSO 0%, desferrioxamine 100%; activation, % at 7.5 µM (by protocol); actives 0.32% (n = 300,000);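 active = mean activation of at least 10% of the iron chelator positive control signal, with at least half of replicates also reaching 10%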
# proCasp3 act = activates human procaspase-3; actives 0.11% (n = 330,000); recombinant procaspase-3 D3A, Ac-DEVD-pNA absorbance 405 nm; activation, % at 8.5 µM; P42574; AID 463141;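 active = activation above the mean of all tested compounds plus 3 SD, cut at about 21% in these data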;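 note: 0% = DMSO alone and 100% = DMSO wells spiked with extra 5 µM PC-3 D3A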
#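 Compound: 8.5 µM single point, 0.8% DMSO / Material: Autoprocessing-dead procaspase-3 D3A mutant enzyme / Timing: 1 h preincubation plus 2 h reaction at 25 °C / Medium: Zinc-free HEPES/NaCl buffer with 0.01% Triton X-100 at pH 7.4 / Technique: 405 nm absorbance of p-nitroaniline, reads at 0 and 120 min / Repeats: one well per compound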
# Neddylation inh = inhibitors of human cullin neddylation. TR-FRET cullin neddylation, biochemical. actives 0.58% (n = 360,000). P61081+Q13564. inhibition, % at 25 µM. AID 651699; in the data active = inhibition above about 36%
# Target sequence (P61081 whole entry, looked up): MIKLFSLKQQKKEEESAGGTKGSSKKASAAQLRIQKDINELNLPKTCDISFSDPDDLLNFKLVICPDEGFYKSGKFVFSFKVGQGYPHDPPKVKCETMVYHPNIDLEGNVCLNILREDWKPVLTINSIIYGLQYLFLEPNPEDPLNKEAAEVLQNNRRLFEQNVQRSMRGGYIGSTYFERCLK
# Target sequence (Q13564 whole entry, looked up): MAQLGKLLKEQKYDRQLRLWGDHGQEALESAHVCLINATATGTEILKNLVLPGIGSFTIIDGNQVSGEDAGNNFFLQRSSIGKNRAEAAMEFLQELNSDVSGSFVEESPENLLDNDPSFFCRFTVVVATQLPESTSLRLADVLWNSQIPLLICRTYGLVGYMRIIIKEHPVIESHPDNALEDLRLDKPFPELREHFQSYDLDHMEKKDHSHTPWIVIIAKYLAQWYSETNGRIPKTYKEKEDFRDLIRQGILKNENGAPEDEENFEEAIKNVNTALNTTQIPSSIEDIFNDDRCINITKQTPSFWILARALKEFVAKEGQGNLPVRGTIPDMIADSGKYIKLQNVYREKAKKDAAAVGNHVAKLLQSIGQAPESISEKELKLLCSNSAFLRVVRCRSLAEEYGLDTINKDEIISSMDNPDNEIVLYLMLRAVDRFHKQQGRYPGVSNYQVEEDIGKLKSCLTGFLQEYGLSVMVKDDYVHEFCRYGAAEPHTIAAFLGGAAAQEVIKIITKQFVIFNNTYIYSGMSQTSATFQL
# Calb FLC = affects C. albicans growth with fluconazole; C. albicans CaCi-2 + fluconazole, Alamar Blue growth, 48 h; growth inhibition, % (test concentration not listed); actives 0.57% (n = 300,000); AID 1979;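 active = growth inhibition above about 58% in most replicates, limit read from the data, passing the limit was not always enough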;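 note: all wells also contain fluconazole at 8 µg/ml as a sub-toxic cotreatment; 0% = median of DMSO wells and 100% = median of geldanamycin control wells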
# GAA850 FXN act = activators of GAA850 frataxin (FXN) promoter | HEK293 lucGAA850 FXN promoter luciferase reporter, 24 h; percent of 10 µM SAHA response | activation, % at 6 µM | actives 0.56% (n = 360,000) | AID 540364;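 active = activation above the average of all compounds screened plus 3 SD, cutoff fixed separately per campaign, cut at about 7.5% in these data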;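 note: 0% = DMSO wells and 100% = 10 µM SAHA wells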
# Neddyl inh conf = confirmation of human cullin neddylation inhibitors; calls only at 25 µM; shares compounds with Neddylation inh; AID 652217; TR-FRET cullin neddylation biochemical assay; actives 13% (n = 1,800); in the data active = inhibition above about 40%;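 note: neddylation substrate is the cullin 1 ring ligase complex with SKP2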
# Numbers without * were called inactive; i = inactive; ? = inconclusive; · = no result given; + = active, no number.
SMILES,proCasp7 act,HIF act,proCasp3 act,Neddylation inh,Calb FLC,GAA850 FXN act,Neddyl inh conf
CC(C)c1nnc(NC(=O)CCC(=O)NC2CC2)s1,8,18*,-1,-3,-3,1,·
Cc1ccc(-c2ccc3nnc(SCC(N)=O)n3n2)cc1,1,0,-4,·,3,3,·
O=C(c1cccc([N+](=O)[O-])c1)N1CCOCC1,4,0,5,-6,1,1,·
Cc1noc(C(=O)Nc2sc3c(c2C#N)CCC3)c1Cl,-9,14*,0,-3,31,1,·
CCOc1ccc(C2NC(=O)c3ccccc3O2)cc1OCC (stereo not drawn),5,0,-2,41*,4,3,i
Oc1ccccc1/C=N/NC(=S)NCCc1ccccc1,·,3,·,42*,10,2,i
COc1cc(OCC(=O)NC(C)C)cc2c1C(=O)O[C@@H](C)CCCC(=O)CCCCC2,6,0,2,-9,5,4,·
Cc1cc(C)n2nc(C(=O)N3CCCC(N4CCN(c5ccccc5C)CC4)C3)cc2n1 (stereo not drawn),·,-8,·,47*,-1,1,i
CCc1cc2c(=O)c(-c3nc4ccccc4n3C)c(C)oc2cc1OC(C)=O,6,0,-10,41*,·,0,i
Cc1ccc(S(=O)(=O)N2CC3(O)CN(C(=O)OC(C)C)N(C(=O)OC(C)C)CC3(OC(=O)NCc3ccccc3F)C2)cc1 (stereo not drawn),·,·,·,0,·,-7,·
Cc1ccc(S(=O)(=O)[N-]c2nc3ccccc3nc2-n2cc[n+](CCC(C)C)c2)cc1,2,·,-2,44*,19,0,i
O=C(Nc1cccc(C(=O)N2CCOCC2)c1)C1CC1,·,·,·,6,·,-1,·
COc1cccc(/C=N/NC(=O)CSc2cccc3cccnc23)c1,-2,0,4,46*,-11,2,i
CCC[C@@H](CNC)NC[C@H](Cc1ccccc1)NCCCCc1ccccc1,-14,-1,-3,-26,-30,-2,·
O=C(NCCc1ccc(Cl)cc1Cl)C1=CC=CN2CCS(=O)(=O)N=C12,-5,·,0,53*,·,1,+
CO/N=C/c1ccc(N2CCN(C(=O)c3ccc(C)cc3)CC2)c([N+](=O)[O-])c1,-7,0,-6,-39,109*,-1,·
CC1(C)Cc2c(c(N3CCOCC3)nc3sc(C(=O)Nc4ccc(Cl)cc4)c(N)c23)CO1,-21,-1,-13,-6,-4,-1,·
CC(C)NC(=O)C1(C)CCN1C(=O)C1(c2ccccc2)CC1 (stereo not drawn),·,·,·,8,·,2,·
c1ccc(Cn2ncc3ccccc32)cc1,-5,0,-7,-14,7,2,·
Cc1cc(NC(=O)COC(=O)c2nccnc2N)n(-c2ccccc2)n1,4,-2,-7,68*,-2,-1,·
Cc1cc(C)n2c(NC3CCCC3)c(-c3ccc(F)cc3)nc2n1,·,·,·,15,·,·,·
Nc1ncc(Br)cc1N=Cc1ccccc1,-7,6,2,-98,2,9.9*,·
Nc1ncn(C(=S)Nc2ccccc2)n1,·,·,·,3,·,3,·
CCN(CC)c1ccc(/C=N/NC(=O)C2CC2)cc1,-3,1,-2,51*,-11,0,+
CCN(CC)CCOC(=O)c1ccccc1Br,7,-1,-13,-13,31,2,·
SMILES,proCasp7 act,HIF act,proCasp3 act,Neddylation inh,Calb FLC,GAA850 FXN act,Neddyl inh conf
COCCN(C(=O)C1CCN(C(=O)c2ccccc2C)CC1)c1c(N)n(CC(C)C)c(=O)[nH]c1=O,0,·,5,-14,·,1,·
c1ccc(CN2CCN(c3nc(N4CCOCC4)c4ccccc4n3)CC2)cc1,6,0,6,32,12,0,·
COc1ccc(/C=C/C(=O)OCC(=O)N(C)CC(=O)Nc2ccc(C)cc2)c(OC)c1,8,·,-1,0,·,2,·
C/C(=N\NC(=O)c1cc2ccccc2cc1O)c1ccccn1,1,0,-2,2,100*,5,·
NC(=O)CSc1nnc2ccc(-c3ccc(Cl)cc3)nn12,5,?,4,42*,-1,1,i
CCn1cc(/C=C(\NC(=O)c2ccc(OC)cc2)C(=O)N2CCOCC2)c2ccccc21,2,1,3,13,8,4,·
Cc1cc(C)c2cc(C(=O)Nc3ccc(C)c(F)c3)[nH]c2c1,·,0,·,-12,?,0,·
COc1ccc(/C=N/NC(=O)Cc2ccc(Cl)cc2)cc1OC,4,0,0,-26,-10,5,·
CC(=O)NC(=S)Nc1ccc(-c2nc3ccc(C)cc3s2)cc1,-10,3,-10,-12,-3,2,·
CCOC(=O)c1sc2nccc(N(C)C)c2c1N=CNOCc1ccccc1,-1,1,-8,41*,-3,3,i
CCOC(=O)C1CC(=NO)c2ccc(OC)c(OC)c2C1 (stereo not drawn),·,·,·,40*,·,-1,i
CC(=O)Nc1nc2ccccc2n1CCOc1ccccc1,-1,-3,6,0,-5,1,·
COc1ccc(-c2cn3cccnc3n2)cc1NS(=O)(=O)c1ccccc1,5,0,-3,49*,23,0,i
CN=c1scc(C)n1/N=C/c1ccc(O)cc1,-7,·,-13,-5,-4,1,·
Clc1cccc(N/N=C/c2ccc(N3CCOCC3)s2)c1,-8,1,1,41*,11,5,i
O=C(N/N=C/c1ccc(N2CCOCC2)cc1)C1CC1,17,1,-4,42*,3,3,i
NC(N)=N/N=C(\N=Nc1ccccc1)c1ccc(Cl)cc1,·,·,·,-21,·,-1,·
O=C1NC(c2ccc3c(c2)OCO3)Oc2ccccc21 (stereo not drawn),9,0,1,42*,-5,-1,i
CC(=O)NC(c1ccc(C)cc1)c1cc(Cl)c2cccnc2c1O (stereo not drawn),·,9.8*,·,-8,-3,-5,·
Nc1ccc(Oc2ccc3nc(-c4ccccc4)c(-c4ccccc4)nc3c2)cc1,-8,0,-8,·,17,0,·
